Source: ChEMBL document CHEMBL3862004, “A Cyclic Tetrapeptide ("Cyclodal") and Its Mirror-Image Isomer Are Both High-Affinity μ Opioid Receptor Antagonists” (J Med Chem, 2016)
Active and inactive are the calls of the source. The rule behind the calls is not given here.

Key:
[1] = target: Kappa-type opioid receptor (Cavia porcellus, UniProt P41144); experiment: Displacement of [3H]U69,593 from KOR in guinea pig brain membrane measured after 2 hrs; format: cell membranes
Outline: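 Guinea pig brain membranes incubated 2 h at 0 °C with 0.80 nM [3H]U69,593. […] Values are the mean of three to four determinations ± SEM.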

[2] = target: Delta-type opioid receptor (Rattus norvegicus, UniProt P33533); experiment: Displacement of [3H]DSLET from DOR in rat brain membrane measured after 2 hrs; format: cell membranes
Chain of Delta-type opioid receptor (P33533 whole entry): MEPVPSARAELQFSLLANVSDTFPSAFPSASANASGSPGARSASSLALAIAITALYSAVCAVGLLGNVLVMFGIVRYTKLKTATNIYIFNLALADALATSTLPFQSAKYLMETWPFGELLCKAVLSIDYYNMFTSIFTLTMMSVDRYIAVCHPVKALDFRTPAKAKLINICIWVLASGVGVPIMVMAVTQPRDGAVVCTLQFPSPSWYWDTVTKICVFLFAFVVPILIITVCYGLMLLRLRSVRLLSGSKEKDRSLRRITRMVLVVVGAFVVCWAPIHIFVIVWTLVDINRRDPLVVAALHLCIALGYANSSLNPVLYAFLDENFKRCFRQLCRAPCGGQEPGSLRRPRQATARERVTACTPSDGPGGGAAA

[3] = target: Delta-type opioid receptor (Mus musculus) (UniProt P32300); experiment: Partial agonist activity at delta opioid receptor in mouse vas deferens assessed as inhibition of electrically-stimulated muscle contraction
Chain of Delta-type opioid receptor (Mus musculus) (P32300 whole entry): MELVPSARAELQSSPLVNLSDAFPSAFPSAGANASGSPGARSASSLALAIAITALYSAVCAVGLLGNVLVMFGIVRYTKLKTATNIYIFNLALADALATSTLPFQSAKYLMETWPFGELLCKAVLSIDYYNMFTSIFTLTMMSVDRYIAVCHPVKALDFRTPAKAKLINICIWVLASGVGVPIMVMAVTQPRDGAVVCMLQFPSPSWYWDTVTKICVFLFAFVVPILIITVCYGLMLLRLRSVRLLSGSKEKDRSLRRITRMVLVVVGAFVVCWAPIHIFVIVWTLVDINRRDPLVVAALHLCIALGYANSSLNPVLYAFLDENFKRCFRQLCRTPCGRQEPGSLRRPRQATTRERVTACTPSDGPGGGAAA
Outline: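 Mouse vas deferens preparation. A [Leu5]enkephalin dose–response curve was run on each preparation as standard, and test IC50 values were normalised to it. Mean of three to four determinations ± SEM.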

[4] = Metabolic stability in rat plasma assessed as compound degradation at 37 degC measured after 2 hrs by reverse-phase HPLC analysis; format: ADME, cell-free; conditions: read-out: Drug degradation
Outline: (§1)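 Peptide at 0.5 mg/mL in 0.01 M phosphate buffer pH 7.4 mixed 1:1 with rat plasma supernatant and incubated at 37 °C. Samples taken at 0, 5, 10, 15, 30 min and 1, 2, 3, 24, 48 h, quenched with acetonitrile and 2% TFA/water. Analysed by reversed-phase C18 HPLC; peak areas expressed as percent of initial.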

[5] = organism: Rattus norvegicus; experiment: Selectivity ratio of Ki for DOR in rat brain membrane to Ki for MOR in rat brain membrane; format: cell membranes
[6] = Selectivity ratio of Ki for KOR in guinea pig brain membrane to Ki for MOR in rat brain membrane; format: cell membranes
[7] = target: Mu-type opioid receptor (Cavia porcellus, UniProt P97266); experiment: Agonist activity at MOR in guinea pig ileum assessed as inhibition of electrically-stimulated muscle contractions
Chain of Mu-type opioid receptor (Cavia porcellus, UniProt P97266) (P97266 whole entry): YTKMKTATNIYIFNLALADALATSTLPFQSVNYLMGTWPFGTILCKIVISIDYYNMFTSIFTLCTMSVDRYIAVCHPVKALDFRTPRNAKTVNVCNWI
Outline: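 Isolated guinea pig ileum preparation; each preparation received a [Leu⁵]enkephalin standard dose–response curve. IC50 values came from concentration–response curves and were normalized to that standard. Values are the mean of three to four determinations ± SEM.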

[8] = Metabolic stability in rat plasma at 37 degC measured up to 48 hrs by reverse-phase HPLC analysis; format: ADME, cell-free; outline: as §1
[9] = AUC in CD-1 mouse brain at 2 mg/kg, iv by LC-MS/MS analysis; format: ADME, organism-based; conditions: in vivo
Outline: (§2)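 Male CD1 mice (27 g) given 2 mg/kg iv in saline; brain and plasma sampled at 5, 15, 30, 60, 120 and 240 min. Brain homogenised in PBS pH 7.4, plasma proteins precipitated with acetonitrile/methanol (1:1). Quantitation by LC–MS/MS against internal standard, with standard curves extracted from brain homogenate and fitted by 1/x-weighted linear regression. AUCs were taken from concentration–time curves.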

[10] = AUC in CD-1 mouse plasma at 2 mg/kg, iv by LC-MS/MS analysis; format: ADME, organism-based; outline: as §2
[11] = Cmax in CD-1 mouse brain at 2 mg/kg, iv measured after 30 mins by LC-MS/MS analysis; format: ADME, organism-based; parameters: dose 2 mg/kg, route intravenous; outline: as §2
[12] = target: Mu-type opioid receptor (Cavia porcellus) (UniProt P97266); experiment: Antagonist activity at MOR in guinea pig ileum assessed as inhibition of TAPP-induced muscle contractions
Chain of Mu-type opioid receptor (Cavia porcellus) (P97266 whole entry): as above
Outline: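 Guinea pig ileum preparation. Ke was derived from the ratio of TAPP IC50 with and without a fixed antagonist concentration. Mean of three to four determinations ± SEM.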

[13] = target: Kappa-type opioid receptor (Cavia porcellus) (UniProt P41144); experiment: Antagonist activity at KOR in guinea pig ileum assessed as inhibition of U50,488-induced muscle contractions
Chain of Kappa-type opioid receptor (Cavia porcellus) (P41144 whole entry): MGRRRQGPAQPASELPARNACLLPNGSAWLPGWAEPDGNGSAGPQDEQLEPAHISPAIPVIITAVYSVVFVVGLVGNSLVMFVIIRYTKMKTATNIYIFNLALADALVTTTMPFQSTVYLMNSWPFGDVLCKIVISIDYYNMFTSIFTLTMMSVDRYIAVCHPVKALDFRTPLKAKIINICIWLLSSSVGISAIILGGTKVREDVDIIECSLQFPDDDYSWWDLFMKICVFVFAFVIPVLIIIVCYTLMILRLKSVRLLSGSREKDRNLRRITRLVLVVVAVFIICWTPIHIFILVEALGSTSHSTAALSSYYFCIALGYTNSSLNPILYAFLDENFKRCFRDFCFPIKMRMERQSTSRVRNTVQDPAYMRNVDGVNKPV

[14] = target: Mu-type opioid receptor (Rattus norvegicus, UniProt P33535); experiment: Displacement of [3H]DAMGO from MOR in rat brain membrane measured after 2 hrs; format: cell membranes
Chain of Mu-type opioid receptor (Rattus norvegicus, UniProt P33535) (P33535 whole entry): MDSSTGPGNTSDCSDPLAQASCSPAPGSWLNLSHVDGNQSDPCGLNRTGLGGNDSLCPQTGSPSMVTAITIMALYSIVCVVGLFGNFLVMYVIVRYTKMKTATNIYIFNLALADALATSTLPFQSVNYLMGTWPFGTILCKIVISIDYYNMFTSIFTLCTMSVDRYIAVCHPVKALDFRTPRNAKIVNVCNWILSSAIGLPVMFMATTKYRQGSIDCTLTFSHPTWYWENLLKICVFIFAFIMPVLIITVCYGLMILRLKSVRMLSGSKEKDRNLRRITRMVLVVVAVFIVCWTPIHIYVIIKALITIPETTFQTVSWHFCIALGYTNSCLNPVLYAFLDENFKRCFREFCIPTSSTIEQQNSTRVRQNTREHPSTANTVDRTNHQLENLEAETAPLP

[15] = Metabolic stability in rat plasma assessed as compound remaining at 37 degC measured after 15 mins by reverse-phase HPLC analysis

Chain of Kappa-type opioid receptor (P41144 whole entry): as the sequence (P41144 whole entry) above

C[C@@H](O)[C@H](NC(=O)[C@H]1NC(=O)[C@H]([C@@H](C)O)NC(=O)[C@H](CCCN)NC(=O)[C@@H](Cc2c[nH]c3ccccc23)NC(=O)[C@H](Cc2ccc(O)cc2)NC(=O)[C@@H](NC(=O)[C@H](N)Cc2ccccc2)CSSC1(C)C)C(N)=O
Ki [1]: 14.9 µM | Ki [2]: 258 nM | Activity [3]: Active | metabolised at 2 h [4]: 25%

Cc1cc(O)cc(C)c1C[C@@H]1NC(=O)[C@H](CCCCN)NC(=O)[C@H](Cc2ccccc2)NC(=O)[C@@H](CCCCNC(=N)N)NC1=O
Ratio Ki [5]: 25 | Ratio Ki [6]: 23 | Activity [3]: Active

Cc1cc(O)cc(C)c1C[C@@H]1NC[C@H](CCCCN)NC(=O)[C@H](Cc2ccccc2)NC(=O)[C@@H](CCCNC(=N)N)NC1=O
Ratio Ki [5]: 47 | IC50 [7]: 2510 nM | Ratio Ki [6]: 7 | Activity [3]: Active

Cc1cc(O)cc(C)c1C[C@@H]1NC(=O)[C@H](CCCCN)NC(=O)[C@H](Cc2ccccc2)NC(=O)[C@@H](CCCNC(N)=O)NC1=O
Ratio Ki [5]: 52 | Ratio Ki [6]: 165

CCCC[C@@H]1NC(=O)[C@H](Cc2ccccc2)NC(=O)[C@@H](CCCNC(=N)N)NC(=O)[C@H](Cc2c(C)cc(O)cc2C)NC1=O
Activity [3]: Active

Cc1cc(O)cc(C)c1C[C@@H]1NC(=O)[C@H](CCCCN)NC(=O)[C@H](Cc2ccccc2)NC(=O)[C@@H](CCCNC(=N)N)NC1=O
Stability [8]: Stable | AUC [9]: 0.052 µg·min/g | AUC [10]: 0.505 ng·h/mL | Cmax [11]: 0.6 ng/g

Cc1cc(O)cc(C)c1C[C@@H]1NC(=O)C(CCCN)NC(=O)[C@H](Cc2ccccc2)NC(=O)[C@@H](CCCNC(=N)N)NC1=O (stereo partly drawn)
Ke [12]: 16.8 nM | Activity [3]: Active

Cc1cc(O)cc(C)c1C[C@@H]1NC(=O)C[C@H](CCCCN)NC(=O)[C@H](Cc2ccccc2)NC(=O)[C@@H](CCCNC(=N)N)NC1=O
Ki [1]: 0.000786 µM | Ke [12]: 10.5 nM | Ke [13]: 18.2 nM | Ki [14]: 0.124 nM | Ratio Ki [5]: 135 | Ki [2]: 16.7 nM | Ratio Ki [6]: 6

CC(C)C[C@H](NC(=O)[C@H](Cc1ccccc1)NC(=O)CNC(=O)CNC(=O)[C@@H](N)Cc1ccc(O)cc1)C(=O)O [ENKEPHALIN]
remaining at 0.25 h [15]: < 15%
